Active and inactive are the calls of the source.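 Rule for the calls, unless noted: active = visually confirmed hit in the image check and inhibition above 20%; inconclusive = visually confirmed hit but inhibition not above 20%; inactive = no visual hit in the image check.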
Legend:
[1] = inhibitors of TNFa-induced NFkB p65 translocation, primary screen, imaging, HUVEC, MLSMR starter and 10KST1 sets (AID 438;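 active = inhibition above 20% together with a positive visual image hit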;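 note: compound added about 3h40 before a 20 min TNFalpha stimulation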;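 for inhibition: signal is the nuclear over cytoplasmic p65 intensity ratio per well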); details: HUVEC TNFa-induced p65 nuclear translocation; cell count: measured here: nuclei count (cytotoxicity indicator), at 2.08 µM; inhibition: at 2 µM, stronger effect = higher value, 0% TNFa-plus-vehicle, 100% no-TNFa wells
[2] = reduction of polyQ htt aggregates in cells – imaging, exon1htt(103Q)mCFP cells, high-content imaging, primary screen (AID 483;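 active = visual image review flags a hit and inhibition of aggregation exceeds 20%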;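 note: compound exposure lasted 3 days before fixation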;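 for nuclei count: percent of the per-plate median nuclei count of sample wells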); details: exon1htt(103Q)mCFP cell line, aggregate imaging, at 2 µM; inhibition of aggregation: stronger effect = higher value; nuclei count: measured here: cell count, toxicity
[3] = endothelial E-selectin expression blockers – imaging, HUVEC, immunofluorescence, MLSMR starter and 10KST1 sets, primary screen (AID 487); details: HUVEC TNFalpha-induced E-selectin immunofluorescence imaging, at 2 µM; inhibition: stronger effect = higher value; nuclei count: measured here: cell number, toxicity;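 for inhibition: signal is fraction of cell area covered by stained E-selectin grains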;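 for nuclei count: 100% = median nuclei count of all wells on the same plate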
[4] = target: Voltage-gated potassium channel subunit beta-2 (Rattus norvegicus) (UniProt P62483); test: inhibitors of rat Kvbeta2 reductase activity – biochemical, NADPH fluorescence, primary screen (AID 622;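 active = fluorescence slope higher than the sample average by over 3 SD, cut at about -0.22 in these data, passing the limit was not always enough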;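 note: slope of raw intensity against log time taken from 70 to 1610 s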); details: recombinant KvBeta, 4-cyanobenzaldehyde reduction, at 10 µM, stronger effect = higher value
Chain of Voltage-gated potassium channel subunit beta-2 (Rattus norvegicus) (P62483 whole entry, looked up): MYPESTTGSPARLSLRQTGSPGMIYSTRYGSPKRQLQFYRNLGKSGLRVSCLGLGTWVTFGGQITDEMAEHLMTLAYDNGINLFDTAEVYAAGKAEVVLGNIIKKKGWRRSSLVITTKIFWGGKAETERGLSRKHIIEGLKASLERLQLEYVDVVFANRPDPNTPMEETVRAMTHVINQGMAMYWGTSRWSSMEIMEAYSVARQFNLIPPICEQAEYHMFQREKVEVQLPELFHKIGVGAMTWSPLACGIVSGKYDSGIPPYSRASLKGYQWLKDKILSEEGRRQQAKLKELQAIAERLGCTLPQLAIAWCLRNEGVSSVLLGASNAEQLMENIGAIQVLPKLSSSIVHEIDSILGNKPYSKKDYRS

[5] = target: Voltage-gated potassium channel subunit beta-2 (Rattus norvegicus) (UniProt P62483); test: enhancers of rat Kvbeta2 NADPH turnover – biochemical, NADPH fluorescence, primary screen (AID 623;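 active = NADPH fluorescence slope more negative than the mean of all samples by about 3 SD, 99.7% confidence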;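 note: fluorescence intensity change per second fitted from 20 to 320 s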); details: Recombinant KvBeta, NADPH fluorescence decrease slope, 10 min; at 10 µM; stronger effect = lower value
[6] = target: Alpha-2C adrenergic receptor (Homo sapiens) (UniProt P18825); test: compounds altering alpha2C-coupled GIRK flux – cell-based, HEK293 alpha2C/GIRK1/2, thallium flux, primary screen (AID 624;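 active = fluorescence slope after compound addition differing from the mean of all screened samples at 99.7% confidence, in either direction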;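 note: slope of fluorescence ratio to pre-addition baseline per second over 15 to 24 s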); details: thallium flux BTC fluorescence, at 10 µM, actives lie on both sides
Chain of Alpha-2C adrenergic receptor (Homo sapiens) (P18825 whole entry, looked up): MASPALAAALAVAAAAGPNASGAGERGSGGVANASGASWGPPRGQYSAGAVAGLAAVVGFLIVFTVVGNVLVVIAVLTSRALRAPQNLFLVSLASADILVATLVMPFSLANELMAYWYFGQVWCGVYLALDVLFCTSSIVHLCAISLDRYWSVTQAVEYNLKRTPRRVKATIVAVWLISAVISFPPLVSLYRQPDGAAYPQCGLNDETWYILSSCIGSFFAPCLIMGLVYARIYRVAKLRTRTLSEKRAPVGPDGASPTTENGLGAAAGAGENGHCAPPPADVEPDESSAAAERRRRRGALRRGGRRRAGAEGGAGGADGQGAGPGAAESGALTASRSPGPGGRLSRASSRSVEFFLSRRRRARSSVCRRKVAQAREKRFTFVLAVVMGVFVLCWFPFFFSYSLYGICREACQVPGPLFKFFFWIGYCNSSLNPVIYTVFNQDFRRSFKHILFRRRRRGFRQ

[7] = inhibitors of larval lipid processing in zebrafish, primary screen, whole organism, PED6 fluorescence, gall bladder and intestine (AID 686;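 active = a full or partial loss of lipid-probe fluorescence in the fish gall bladder, intestine or both, judged by eye; inactive = no fluorescence loss, or compound toxic to the fish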;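 note: larvae 5 to 7 days old with five fish per well; signal comes from phospholipase A2 cleavage of quenched PED6 carried via bile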); details: Zebrafish larvae PED6 lipid processing, fluorescence scoring; screened at 20 µM (by protocol)
Method in brief: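 Incubation: overnight exposure of larvae to compound plus PED6 / Test system: live zebrafish larvae aged 5-7 days, whole organism / Amount: 5 larvae per well / Read-out basis: visual per-well fluorescence inhibition score / Signal: visual fluorescence microscopy scoring of gall bladder, gut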

[8] = blockers of RIG-like receptor reporter activation – cell-based, Sendai virus stimulus, luciferase, 10K MLSCN set, TLR/RLR signaling modifier project, primary screen (AID 602276;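 active = inhibition at or above 50% at 10 µM; inactive = inhibition below 50%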;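 note: firefly luciferase from ISG56 promoter only with Renilla not read in this screen; 0% = Sendai virus plus DMSO and 100% = medium plus DMSO without virus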); details: HEK293 RL24 IRF3 luciferase reporter, at 10 µM, stronger effect = higher value
[9] = TLR3 IRF3 reporter activation blockers – cell-based, poly I:C stimulus, luciferase, 10K MLSCN set, primary screen (AID 602277;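 active = inhibition of the reporter signal at or above 50%; inactive = inhibition below 50%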); details: HEK293-TLR3 RL24 IRF3 luciferase reporter, at 10 µM, stronger effect = higher value

SMILES | cell count [1] | inhibition [1] | inhibition of aggregation [2] | nuclei count [2] [%] | inhibition [3] | nuclei count [3] [%] | fluorescence slope [4] | NADPH fluorescence slope [5] | slope [6] | outcome [7] | inhibition [8] | inhibition [9]
CCCNC(=O)N1CCN(S(=O)(=O)c2ccc(C)c(C)c2)CC1 | 412 | -0.4% (inactive) | -16.1% (inactive) | 105 | -28.8% (inactive) | 103 | -0.486 (inactive) | -5.4e-05 (inactive) | 0.00557 (inactive) | inactive | -6.27% (inactive) | -8.98% (inactive)
O=C(Nc1ccc2oc(Cc3ccc(Cl)cc3)nc2c1)c1cccnc1 | 396 | 6.7% (inactive) | -0.8% (inactive) | 93.5 | -15% (inactive) | 114 | -0.364 (inactive) | -2.3e-06 (inactive) | 0.00427 (inactive) | inactive | 14.7% (inactive) | 7.42% (inactive)
Cc1ccc(S(=O)(=O)N2CCN(C(=O)N3CCOCC3)C2c2ccc(N(C)C)cc2)cc1 (centres undefined) | 377 | -0.5% (inactive) | 0.7% (inactive) | 98 | -44.5% (inactive) | 121 | -0.419 (inactive) | -5.2e-05 (inactive) | 0.00452 (inactive) | inactive | 12.8% (inactive) | 8.2% (inactive)
COc1ccc2cc(C#N)c(N3CCN(Cc4nnnn4CCC(C)C)CC3)nc2c1 | 363 | 7% (inactive) | 20.7% (inactive) | 85.8 | -5.8% (inactive) | 78.1 | -0.379 (inactive) | -3.8e-05 (inactive) | 0.00501 (inactive) | inactive | 12.8% (inactive) | -2.3% (inactive)
O=C(CSc1nnc(-c2ccc(Br)cc2)n1C1CCCCC1)N1CCCC1 | 306 | -17.8% (inactive) | 5.3% (inactive) | 101 | 4.3% (inactive) | 81.3 | -0.371 (inactive) | 1.5e-05 (inactive) | 0.00599 (inactive) | inactive | -3.56% (inactive) | -4.51% (inactive)
Cn1c(=O)c2c(nc(N3CCN(c4ccccc4)CC3)n2CCCc2ccccc2)n(C)c1=O | 702 | 1.4% (inactive) | -15.2% (inactive) | 99.1 | 20.4% (inactive) | 96.5 | -0.339 (inactive) | -3.2e-05 (inactive) | 0.00552 (inactive) | inactive | 10.7% (inactive) | -10.5% (inactive)
CCOC(=O)c1[nH]c2ccc(C)cc2c1NC(=O)CN1CCCCC1 | 672 | 13.7% (inactive) | 5.6% (inactive) | 93.3 | -12% (inactive) | 87.9 | -0.349 (inactive) | -2.6e-05 (inactive) | 0.00444 (inactive) | inactive | 13.3% (inactive) | 14.1% (inactive)
Cn1c(CN2CCCCC2)nc2cc(NC(=O)c3ccccc3)ccc21 | 435 | -0.8% (inactive) | 3.4% (inactive) | 85.3 | 2.3% (inactive) | 92.4 | -0.438 (inactive) | -9.5e-07 (inactive) | 0.00451 (inactive) | inactive | -17.4% (inactive) | 98.6% (active)
CCNc1ccc(S(=O)(=O)C(F)(F)F)cc1NC(=O)C12CCC(CC1)C2 | 380 | 2.5% (inactive) | -4.3% (inactive) | 108 | -30.6% (inactive) | 101 | -0.481 (inactive) | -3.1e-05 (inactive) | 0.0047 (inactive) | inactive | -90% (inactive) | 99.7% (active)
Cn1cnnc1Sc1nc2c(c(=O)n(C)c(=O)n2C)n1Cc1ccccc1Cl | 376 | 7.7% (inactive) | -1.6% (inactive) | 106 | -73.3% (inactive) | 123 | -0.426 (inactive) | -3.9e-05 (inactive) | 0.005 (inactive) | inactive | 15.5% (inactive) | 21.9% (inactive)
Cc1ccc(C)n1-c1ccc(-n2cnnn2)cc1 | 572 | -1.6% (inactive) | -8.3% (inactive) | 86.5 | -24.4% (inactive) | 50.8 | -0.366 (inactive) | -5.9e-05 (inactive) | 0.00396 (inactive) | inactive | 8.71% (inactive) | 9.74% (inactive)
CCOCCCN(Cc1cc2cc(C)cc(C)c2[nH]c1=O)C(=O)N(CC)CC | 320 | 4.5% (inactive) | 2.5% (inactive) | 92.2 | -15.3% (inactive) | 106 | -0.423 (inactive) | -3.6e-05 (inactive) | 0.00543 (inactive) | inactive | -10.7% (inactive) | -6.77% (inactive)
COc1ccc(OC)c(NS(=O)(=O)Cc2ccccc2)c1 | 356 | 6.3% (inactive) | -14.8% (inactive) | 110 | -73.7% (inactive) | 120 | -0.424 (inactive) | -1.8e-05 (inactive) | 0.00242 (inactive) | inactive | 13.9% (inactive) | 16.5% (inactive)
O=C(Nc1ccc2[nH]c3c(c2c1)CCCC3)c1ccco1 | 446 | -20.5% (inactive) | 31% (inactive) | 85.7 | 78.9% (active) | 103 | -0.288 (inactive) | -4.7e-05 (inactive) | 0.00582 (inactive) | inactive | -30.4% (inactive) | -98.2% (inactive)
Cc1ccc(CN2C(=O)CCC2C(=O)NCCCN2CCCC(C)C2)cc1 (centres undefined) | 436 | 6.9% (inactive) | -3.9% (inactive) | 106 | -43.5% (inactive) | 129 | -0.434 (inactive) | -2.5e-05 (inactive) | 0.0056 (inactive) | inactive | -5.02% (inactive) | 4.05% (inactive)
COc1ccccc1NC(=O)NCc1ccc2c(c1)OCO2 | 361 | -9.8% (inactive) | 25.8% (inactive) | 97 | 37.9% (inactive) | 78.8 | -0.341 (inactive) | -2.6e-05 (inactive) | 0.0055 (inactive) | inactive | 10.7% (inactive) | 17.5% (inactive)
COc1ccc(N=C2C(=O)Nc3ccccc32)cc1 | 617 | 2.4% (inactive) | -5% (inactive) | 100 | -96.7% (inactive) | 138 | -0.374 (inactive) | -1.5e-06 (inactive) | 0.00431 (inactive) | inactive | 13% (inactive) | 28.1% (inactive)
COc1cc(CC(=O)Oc2ccc3c(c2)OCO3)cc(OC)c1OC | 469 | 1.1% (inactive) | -5.8% (inactive) | 112 | -79.4% (inactive) | 101 | -0.392 (inactive) | -5.2e-05 (inactive) | 0.00391 (inactive) | inactive | 2.88% (inactive) | 99% (active)
O=C(O)CC(C(=O)Nc1cccc(C(F)(F)F)c1)C1CCCO1 (centres undefined) | 548 | -10.1% (inactive) | 9.8% (inactive) | 101 | 2.3% (inactive) | 92.1 | -0.375 (inactive) | -2.9e-05 (inactive) | 0.00461 (inactive) | inactive | -2.64% (inactive) | 7.18% (inactive)
COc1ccc(Cl)c(N2CCN(CCCNC(=O)Nc3ccc(C)cc3)CC2)c1 | 320 | 2.4% (inactive) | -10.7% (inactive) | 98.8 | 16% (inactive) | 108 | -0.479 (inactive) | -5.7e-05 (inactive) | 0.0037 (inactive) | inactive | 2.1% (inactive) | -5.24% (inactive)
COc1ccc(OC)c(NC(=O)CSc2nnc(-c3ccco3)n2-c2ccccc2)c1 | 552 | 10.2% (inactive) | 9.3% (inactive) | 104 | -59.6% (inactive) | 98.9 | -0.466 (inactive) | -3.5e-05 (inactive) | 0.00516 (inactive) | inactive | 12.9% (inactive) | 12.9% (inactive)
CN(C)C(CNC(=O)Nc1cccc(Cl)c1)c1cccnc1 (centres undefined) | 298 | -5.5% (inactive) | 1.1% (inactive) | 67.5 | -40.7% (inactive) | 115 | -0.427 (inactive) | -5.1e-06 (inactive) | 0.00889 (active) | inactive | 18.9% (inactive) | 26.3% (inactive)
O=c1c2[nH]c3ccc(Cl)cc3c2ncn1Cc1ccccn1 | 302 | -3.6% (inactive) | -30.4% (inactive) | 83.4 | -31.6% (inactive) | 107 | -0.392 (inactive) | -4.3e-05 (inactive) | 0.00522 (inactive) | inactive | -2.53% (inactive) | 5.03% (inactive)
Cn1c(-c2ccccc2)cnc1SCc1nc2ccccc2c(=O)[nH]1 | 428 | 0.8% (inactive) | -3.4% (inactive) | 119 | -80.8% (inactive) | 109 | -0.379 (inactive) | -6.5e-05 (inactive) | 0.00544 (inactive) | inactive | 11.1% (inactive) | -54% (inactive)
Cc1cn(C2CC3OCC3O2)c(=O)[nH]c1=O (centres undefined) | 381 | 2.5% (inactive) | 0.6% (inactive) | 98.5 | 30.5% (inactive) | 98.4 | -0.399 (inactive) | 1.2e-05 (inactive) | 0.00591 (inactive) | inactive | -0.457% (inactive) | 5.51% (inactive)
O=C(O)C1CCCCC1C(=O)Nc1ccccn1 (centres undefined) | 475 | -7.1% (inactive) | -2.7% (inactive) | 109 | 18.5% (inactive) | 83.2 | -0.445 (inactive) | -5e-05 (inactive) | 0.00502 (inactive) | inactive | 7.72% (inactive) | 0.963% (inactive)
Nn1c(SCC(=O)Nc2ccccc2)nnc1-c1cccnc1 | 502 | -4.8% (inactive) | 11% (inactive) | 126 | 7% (inactive) | 118 | -0.363 (inactive) | -3.7e-05 (inactive) | 0.00741 (inactive) | inactive | -6.03% (inactive) | -3.73% (inactive)

— PubChem BioAssay
